Data taken from the RNAGym collection of RNA variant scans (doi:10.1126/science.aae0568).
Fewer inactive variants are shown than the library holds.

B1: tRNA (parent)
chain: GUUCCGUUGGCGUAAUGGUAACGCGUCUCCCUCCUAAGGAGAAGACUGCGGGUUCGAGUCCCGUACGGAACG

Variants of: B1
Test: yeast fitness relative to wild type (ratio to wild type); higher = fitter; tRNA-Arg(CCU), competitive growth, 37 C, YPD
Outline: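 Variants of the tRNA-Arg(CCU) gene were chemically synthesised with a 3% per-site mutation rate across 69 sites and placed at the native genomic locus in Saccharomyces cerevisiae. Six parallel replicates of the pooled strains were competed in YPD at 37°C for 24 hours, and gene amplicons from the start and end populations were read by 100-nucleotide paired-end sequencing. Darwinian fitness relative to wild type was derived from changes in genotype frequencies. Genotypes required ≥ 100 starting reads, and estimates < 0.5 were set to 0.5.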

Row | Variant | yeast fitness
1 | GUUUCGUUGGCGUAAUGGUAACGCGUCUCCCUCCUAAGGAGGAGACUGCGGGUUCGAGUCCCGUACGGCACG [C4U A42G A69C] | 0.636
2 | GUUUCGUUGGCGUAAUGGUAACGCGUCUCCCUCCUAAGGAGGAGACUGCGGGUUCGAGUCCCGUUCGGAACG [C4U A42G A65U] | 0.611
3 | GUUUCGUUGGCGUAAUGGUAACGCGUCUCCCUCCUAAGGAGAAGCCUGCGGGUUCGAGUGCCGUACGGGACG [C4U A45C C60G A69G] | ≤ 0.5
4 | GUUUCGUUGGCGUAAUGGUAACGCGUCUCCCUCCUAAGGCGAAGACUGCGGGUUCGAGUCCCGUACGGAACG [C4U A40C] | 0.835
5 | GUUUCGUUGGCGUAAUGGUAACGCGUCUCCCUCCUAAGGUGAAGACUGCGGGUUCGAGUCCCGUACGGAACG [C4U A40U] | 0.898
6 | GUUUCGUUGGCGUAAUGGUAACGCGUCUCCCUCCUAAGGAGAAGUCUGCGGGUUCGAGUCCCGUAUGGAACG [C4U A45U C66U] | 0.656
7 | GUUUAGUUGGCGAAAUGGUAACGCGUCUCCUUCUUAAGGAGAAGACUGCGGGUUCGAGUCCCGUAUGGAACG [C4U C5A U13A C31U C34U C66U] | ≤ 0.5
8 | GUUUCGUUGGCGUAAUGGUAACGCGUCUCCCUCCUAAGGAGAAGACUGCGGGUUCGUGCCCCGUACGGAACG [C4U A57U U59C] | 0.54
9 | GUUUCGUUGGCGUAAUGGUAACGCGUCUCCCUCCUAAGGAGAAGGCUGCGGGUUCGCGUCCCGUACGGAACG [C4U A45G A57C] | 0.585
10 | GUUUAGUUGGCGAAAUGGUAACGCGUCUCCUUCUUAAGGAGAAGACUGCGGGUUAGAAUCCCGUACGGAACG [C4U C5A U13A C31U C34U C55A G58A] | ≤ 0.5
11 | GUUUAGUUGGCGUAAUGGUAACGCGUCUCCCUCCUAAGGAGAAGAUUGCGGGUUCGAGUCCCGUACGGAACG [C4U C5A C46U] | 0.655
12 | GUUUCGUUGGCGUAAUGGUAACGCGUCUCCCUCCUAAGGAGAAGACUGCGGGUUCGCAUCCCGUACGGAACG [C4U A57C G58A] | 0.58
13 | GUUUCGUUGGCGUAAUGGUAACGCGUCUCCCUCCUAAGGAGAAGACUGCGGGUUCGAGUCCCGUACGGAUCG [C4U A70U] | 1.02
14 | GUUUCGUUGGCGUAAUGGUAACGCGUCUCCCUCCUAAGGAGAAGACUGCGGGUUCGAGUCCCGUACGGACCG [C4U A70C] | 0.989
15 | GUUUCGUUGGCGUAAUGGUAACGCGUCUCCCUCCUAAGGAGUAGACUGGGGGUUCGAGUCCCGUACGGAACG [C4U A42U C49G] | 0.543
16 | GUUUAGUUGGCGUAAUGGUAGCGCGUCUCCCUCCUAAGGAGAUGAUUGCGCGUUUGAGUCCCGUCCGGAACG [C4U C5A A21G A43U C46U G51C C55U A65C] | ≤ 0.5
17 | GUUUAGUUGGCGUAAUGGUAACGCGUCUCCCUCCUAAGGAGAAGACUGCGGGUUCGAGUGCCGUACGGAACG [C4U C5A C60G] | ≤ 0.5
18 | GUUUCGUUGGCGUAAUGGUAACGCGUCUCCCUCCUCAGGAGAAGACUGCGGGUCCGAGUCCCGUACGGAACG [C4U A36C U54C] | ≤ 0.5
19 | GUUUCGUUGGCGUAAUGGUAACGCGUCUCCCUCCUCAGGAGAAGACUACGGGUUCGAGUCCCGUACGGAACG [C4U A36C G48A] | 0.71

Row | Variant | yeast fitness
20 | GUUUCGUUGGCGUAAUGGUAACGCGUCUCCCUCCUAAGGAGAGGAUUGCGGGUUCGAGUCCCGUACGGAACG [C4U A43G C46U] | 0.994
21 | GUUUAGUUGGCGUAAUGGUAACGCGUCUCCCUCCUAAGGAGAAGACUGCGGGUUCGAGUACUGCACGACACG [C4U C5A C60A C62U U64C G68A A69C] | 0.579
22 | GUUUCGUUGGCGUAAUGGUAACGCGUCUCCCUCCUGAGGAGAACACUGCGGGUUCGAGUCCCGUACGGAACG [C4U A36G G44C] | 0.765
23 | GUUUCGUUGGCGUAAUGGUAACGCGUCUCCCUCCUAAGGAGAAGGCUGCGAGUUCGAGUCCCGUACAGAACG [C4U A45G G51A G67A] | ≤ 0.5
24 | GUUUCGUUGGCGUAAUGGUAACGCGUCUCCCUCCUUAGGAGAAGACCGCGGGUUCGAGUCCCGUACGGAACG [C4U A36U U47C] | ≤ 0.5
25 | GUUUCGUUGGCGUAAUGGUAACGCGUCUCCCUCCUGAGGAGAACACUGUGGGUUCGAGUCCCGUACGGAACG [C4U A36G G44C C49U] | 0.631
26 | GUUUCGUUGGCGUAAUGGUAACGCGUCUCCCUCCUUAGGAGAAGACUGCGGGUUCGAGUCCCGUACGAAACG [C4U A36U G68A] | ≤ 0.5
27 | GUUUCGUUGGCGUAAUGGUAACGCGUCUCCCUCCUAUGGAGAAGACUGCGGGUUCGAGUCCCGUACGGACCG [C4U A37U A70C] | 0.676
28 | GUUUCGUUGGCGUAAUGGUAACGCGUCUCCCUCCUACGGAGAAGACUGUGGGUUCGAGUGCCGUACGGAACG [C4U A37C C49U C60G] | ≤ 0.5
29 | GUUUCGUUGGCGUAAUGGUAACGCGUCUCCCUCCUAAGGAGAAGACUGCGGGUUCGAGUCCCGUACGGCACG [C4U A69C] | 1.02
30 | GUUUCGUUGGCGUAAUGGUAACGCGUCUCCCUCCUAAGGAGAAGACUGCGGGUUCGAGUCCCGUACGGUACG [C4U A69U] | 1.02
31 | GUUUCGUUGGCGUAAUGGUAACGCGUCUCCCUCCUAGGGAGAAGAUUGCGGGUUCGAGUCCCGUACGGAACG [C4U A37G C46U] | 0.54
32 | GUUUCGUUGGCGUAAUGGUAACGCGUCUCCCUCCUGAGAAGAAGACUGCGGGUUCGAGUCCCGUACAGAACG [C4U A36G G39A G67A] | ≤ 0.5
33 | GUUUCGUUGGCGUAAUGGUAACGCGUCUCCCUCCUAAGGAGGAGACUGCGGGUUCGUGUCCCGUACGGAACG [C4U A42G A57U] | 0.551
34 | GUUUCGUUGGCGUAAUGGUAACGCGUCUCCCUCCUAAGGAGACGACUGCGAGUUCGAGUCCCGUACGUAACG [C4U A43C G51A G68U] | 0.623
35 | GUUUAGUUGGCGUAAUGGUAACGCGUCUCCCUUCUAAGGAGAAGACUGCGGGUUCGAGUCCCGUAUGGAACG [C4U C5A C33U C66U] | ≤ 0.5
36 | GUUUCGUUGGCGUAAUGGUAACGCGUCUCCCUCCUUAGGAGAAGACUGCGGGUUAGAGUCCCGUACGGAACG [C4U A36U C55A] | 0.659
37 | GUUUCGUUGGCGUAAUGGUAACGCGUCUCCCUCCUUAGGAGAAGACUGCGGAUUCGAGUCCCGUACGGAACG [C4U A36U G52A] | ≤ 0.5
38 | GUUUCGUUGGCGUAAUGGUAACGCGUCUCCCUCCUAAGGAGAAGACUGCGGGUUCGAGUCCCGUCCGAAACG [C4U A65C G68A] | 1.03
